From ChEMBL document CHEMBL4371057, “Hydroxamic Acid Inhibitors Provide Cross-Species Inhibition of Plasmodium M1 and M17 Aminopeptidases” (J Med Chem, 2019) come the findings set out here.

Each structure is given as a SMILES string. The source made the active and inactive calls. The rule behind the calls is not given here. A value given as a limit tells only on which side of the number the result lay.

For data set [1], the system named is Plasmodium falciparum. To be noted: 2 mM.
For data set [2], the target named is T1, Matrilysin (Homo sapiens) (UniProt P09237).
T1 sequence (whole entry): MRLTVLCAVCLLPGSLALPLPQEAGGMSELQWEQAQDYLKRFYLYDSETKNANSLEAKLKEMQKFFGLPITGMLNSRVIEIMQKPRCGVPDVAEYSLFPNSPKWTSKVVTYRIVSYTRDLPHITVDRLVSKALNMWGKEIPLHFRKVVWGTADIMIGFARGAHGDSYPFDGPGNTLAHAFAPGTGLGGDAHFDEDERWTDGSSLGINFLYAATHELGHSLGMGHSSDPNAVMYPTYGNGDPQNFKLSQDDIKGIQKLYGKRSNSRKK
The experiment in a line: Inhibition of MMP7 (unknown origin) preincubated for 1 hr followed by (QF)-24 substrate addition measured at 1 min time interval for 1 hr by fluorescence assay. A digest of the protocol: (§1)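 MMPs were activated with 1 mM 4-aminophenylmercuric acetate (50 mM HEPES, 150 mM NaCl, 5 mM CaCl2, pH 7.0, 1 h, rt). 1 μM QF24 was added at 37 °C and read at 320/405 nm every minute for 1 h. IC50 from a four-parameter Hill fit; three independent experiments.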

Data set [3] has as its system Plasmodium falciparum. The experiment in a line: Antimalarial activity against Plasmodium falciparum Dd2 after 72 hrs by DAPI staining-based confocal imaging analysis. To be noted: Plasmodium falciparum, Dd2, 72 h; read-out: IC50. The data set is classed as functional, organism-based. In short, it runs like this:
(§2)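 Exposed to a 16-point dose series (40 μM to 0.4 nM final, 0.4% DMSO) for 72 h at 37 °C in 90% N2/5% CO2/5% O2. DAPI-stained and imaged confocally. Two biological replicates, each with two technical repeats.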

Data set [4] can be described thus: Cytotoxicity against HEK293 cells after 72 hrs by resazurin dye based assay. The data set is classed as cell-based. Particulars: human. In short, it runs like this:
(§3)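 HEK293 cells kept in DMEM with 10% FBS. Exposed to compounds for 72 h at 37 °C, 5% CO2, using the same dilution scheme as the parasite assay (top 40 μM). Medium then replaced with 44 μM resazurin, and fluorescence (530/595 nm) read after 5–6 h.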
In general terms: Alamar Blue is a resazurin reagent that responds to reducing activity.

The nature of data set [5]: Growth inhibition of HEK293 cells at 40 uM after 72 hrs by resazurin dye based assay relative to control. The data set is classed as cell-based. To be noted: human, read-out: GI. A digest of the protocol:
as §3

Data set [6] in a line: Inhibition of Plasmodium vivax C-terminal His6-tagged M17 aminopeptidase (203 to 621 residues) expressed in Escherichia coli BL21(DE3) preincubated for 20 mins followed by L-leucine-7-amido-4-methylcoumarin addition by Morrison equation analysis. A digest of the protocol: (§4)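 Recombinant enzymes (Ni-NTA then size exclusion) were preincubated 20 min with inhibitor in 100 mM Tris-HCl pH 8.0, with 2 mM CoCl2 for Pf-M17 and 1 mM for Pv-M17. Leu-AMC substrate: 20 μM (Pf-M1), 40 μM (Pv-M1), 10 μM (both M17). Read at 37 °C, 355/460 nm, to steady-state velocity. Ki from a Morrison tight-binding fit; biological triplicate from three protein preparations.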

The nature of data set [7]: Selectivity ratio of Ki for Plasmodium falciparum C-terminal His6-tagged M1 aminopeptidase (195 to 1085 residues) expressed in Escherichia coli BL21(DE3) to Ki for Plasmodium vivax C-terminal His6-tagged M1 aminopeptidase (195 to 1097 residues) expressed in Escherichia coli BL21(DE3).
Data set [8] is described as follows: Growth inhibition of HEK293 cells at 10 uM after 72 hrs by resazurin dye based assay relative to control. The data set is classed as cell-based. To be noted: human, read-out: GI. A digest of the protocol: as §3
Data set [9] addresses Matrix metalloproteinase-9 (Homo sapiens, UniProt P14780). The experiment in a line: Inhibition of MMP9 (unknown origin) preincubated for 1 hr followed by (QF)-24 substrate addition measured at 1 min time interval for 1 hr by fluorescence assay.
The nature of data set [10]: Inhibition of Plasmodium falciparum C-terminal His6-tagged M1 aminopeptidase (195 to 1085 residues) expressed in Escherichia coli BL21(DE3) preincubated for 20 mins followed by L-leucine-7-amido-4-methylcoumarin addition by Morrison equation analysis. A digest of the protocol:
as §4

The subject of data set [11] is Insulin-regulated aminopeptidase (Homo sapiens). In words: Inhibition of human IRAP at <200 uM preincubated for 10 mins followed by L-leucine-7-amido-4-methylcoumarin addition by fluorescence assay.
For data set [12], the system named is Plasmodium falciparum. In words: Antimalarial activity against Plasmodium falciparum 3D7 after 72 hrs by DAPI staining-based confocal imaging analysis. The data set is classed as functional, organism-based. To be noted: 3D7, 72 h. A digest of the protocol: as §2
Data set [13] addresses Aminopeptidase N (Homo sapiens, UniProt P15144). The experiment in a line: Inhibition of human APN expressed in HEK293 cells preincubated for 10 mins followed by L-leucine-7-amido-4-methylcoumarin addition by fluorescence assay.
Data set [14] can be described thus: Inhibition of Plasmodium falciparum C-terminal His6-tagged M17 aminopeptidase (85 to 605 residues) expressed in Escherichia coli BL21(DE3) preincubated for 20 mins followed by L-leucine-7-amido-4-methylcoumarin addition by Morrison equation analysis. A digest of the protocol: as §4
In data set [15] the target is Neutrophil collagenase (Homo sapiens) (UniProt P22894). In words: Inhibition of MMP8 (unknown origin) preincubated for 1 hr followed by (QF)-24 substrate addition measured at 1 min time interval for 1 hr by fluorescence assay. In short, it runs like this:
as §1

The nature of data set [16]: Inhibition of Plasmodium vivax C-terminal His6-tagged M1 aminopeptidase (195 to 1097 residues) expressed in Escherichia coli BL21(DE3) preincubated for 20 mins followed by L-leucine-7-amido-4-methylcoumarin addition by Morrison equation analysis. A digest of the protocol: as §4
The target of data set [17] is 72 kDa type IV collagenase (Homo sapiens, UniProt P08253). In words: Inhibition of MMP2 (unknown origin) preincubated for 1 hr followed by (QF)-24 substrate addition measured at 1 min time interval for 1 hr by fluorescence assay.
Sequence of 72 kDa type IV collagenase (P08253 whole entry): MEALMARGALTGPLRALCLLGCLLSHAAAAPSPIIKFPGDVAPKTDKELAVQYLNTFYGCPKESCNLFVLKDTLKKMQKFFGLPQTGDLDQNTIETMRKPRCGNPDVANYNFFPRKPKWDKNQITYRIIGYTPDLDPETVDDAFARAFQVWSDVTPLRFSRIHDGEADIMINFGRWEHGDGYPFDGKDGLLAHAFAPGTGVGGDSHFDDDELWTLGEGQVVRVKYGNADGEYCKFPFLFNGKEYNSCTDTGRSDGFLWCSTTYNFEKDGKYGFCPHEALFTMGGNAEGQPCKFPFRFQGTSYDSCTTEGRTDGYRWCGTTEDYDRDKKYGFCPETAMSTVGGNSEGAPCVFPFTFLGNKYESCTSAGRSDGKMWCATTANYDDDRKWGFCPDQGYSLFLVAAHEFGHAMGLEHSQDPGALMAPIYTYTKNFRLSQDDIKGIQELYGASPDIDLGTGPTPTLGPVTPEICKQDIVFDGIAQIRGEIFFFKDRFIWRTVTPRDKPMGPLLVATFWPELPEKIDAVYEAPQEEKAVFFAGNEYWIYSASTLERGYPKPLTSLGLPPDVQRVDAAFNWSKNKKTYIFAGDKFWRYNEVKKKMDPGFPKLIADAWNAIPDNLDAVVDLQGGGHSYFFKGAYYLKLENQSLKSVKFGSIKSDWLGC
Data set [18] can be described thus: Selectivity index, ratio of CC50 for HEK293 cells to IC50 for Plasmodium falciparum 3D7. The data set is classed as toxicity. To be noted: human, read-out: Ratio CC50/IC50.
Data set [19] has as its system Plasmodium falciparum. In words: Reversible inhibition of Plasmodium falciparum C-terminal His6-tagged M17 aminopeptidase (85 to 605 residues) expressed in Escherichia coli BL21(DE3) assessed as enzyme activity recovery at 150 uM preincubated followed by compound washout for 5 hrs and subsequent L-leucine-7-amido-4-methylcoumarin substrate addition by fluorescence assay. A digest of the protocol: (§5)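 Pf-M17 (20 μM) was incubated overnight at 4 °C with 150 μM compound, 150 μM bestatin, 2 mM EDTA, or buffer (50 mM HEPES pH 8, 300 mM NaCl). It was then washed by repeated 10-fold concentration/dilution for up to 7 h, incubated 10 min in 1 mM MnCl2, 100 mM Tris pH 8.0, given 25 μM Leu-AMC (final), and fluorescence followed for 30 min.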

Data set [20] relates to Plasmodium falciparum. The experiment in a line: Reversible inhibition of Plasmodium falciparum C-terminal His6-tagged M17 aminopeptidase (85 to 605 residues) expressed in Escherichia coli BL21(DE3) assessed as enzyme activity recovery at 150 uM preincubated followed by compound washout for 7 hrs and subsequent L-leucine-7-amido-4-methylcoumarin substrate addition by fluorescence assay relative to control. Details: scale not given: the % may be the effect or the level left. A digest of the protocol:
as §5

Sequence of Neutrophil collagenase (Homo sapiens) (P22894 101-467 limits assumed): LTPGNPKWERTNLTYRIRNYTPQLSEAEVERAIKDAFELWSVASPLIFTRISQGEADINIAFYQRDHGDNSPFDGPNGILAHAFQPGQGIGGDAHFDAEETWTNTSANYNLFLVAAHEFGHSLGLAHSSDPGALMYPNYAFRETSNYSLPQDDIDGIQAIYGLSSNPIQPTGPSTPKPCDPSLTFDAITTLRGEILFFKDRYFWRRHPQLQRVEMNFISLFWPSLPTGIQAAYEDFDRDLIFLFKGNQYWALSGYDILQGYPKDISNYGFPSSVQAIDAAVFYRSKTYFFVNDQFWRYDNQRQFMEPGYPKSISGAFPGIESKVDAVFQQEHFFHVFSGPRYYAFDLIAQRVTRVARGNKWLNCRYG
Sequence of Matrix metalloproteinase-9 (P14780 whole entry, the tested form may be a part): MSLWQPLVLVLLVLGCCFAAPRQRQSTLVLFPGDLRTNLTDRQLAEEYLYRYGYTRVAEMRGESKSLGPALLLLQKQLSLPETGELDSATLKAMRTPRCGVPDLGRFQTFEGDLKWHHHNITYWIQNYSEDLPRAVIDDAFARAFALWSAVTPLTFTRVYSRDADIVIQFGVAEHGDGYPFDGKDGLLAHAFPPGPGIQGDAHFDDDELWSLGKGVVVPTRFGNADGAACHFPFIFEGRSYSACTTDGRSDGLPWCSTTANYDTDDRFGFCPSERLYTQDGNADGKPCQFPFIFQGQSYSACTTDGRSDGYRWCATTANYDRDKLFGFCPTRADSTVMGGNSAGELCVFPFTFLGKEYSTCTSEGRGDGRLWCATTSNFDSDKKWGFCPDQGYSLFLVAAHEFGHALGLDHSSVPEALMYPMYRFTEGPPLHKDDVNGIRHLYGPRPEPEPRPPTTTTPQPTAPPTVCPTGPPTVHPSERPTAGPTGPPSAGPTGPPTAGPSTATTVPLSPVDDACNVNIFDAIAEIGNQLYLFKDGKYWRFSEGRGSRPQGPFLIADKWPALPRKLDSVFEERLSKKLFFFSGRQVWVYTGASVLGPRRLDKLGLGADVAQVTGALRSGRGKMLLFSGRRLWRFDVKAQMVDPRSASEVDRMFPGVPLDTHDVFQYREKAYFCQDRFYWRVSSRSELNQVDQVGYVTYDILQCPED
Sequence of Aminopeptidase N (P15144 whole entry, the tested form may be a part): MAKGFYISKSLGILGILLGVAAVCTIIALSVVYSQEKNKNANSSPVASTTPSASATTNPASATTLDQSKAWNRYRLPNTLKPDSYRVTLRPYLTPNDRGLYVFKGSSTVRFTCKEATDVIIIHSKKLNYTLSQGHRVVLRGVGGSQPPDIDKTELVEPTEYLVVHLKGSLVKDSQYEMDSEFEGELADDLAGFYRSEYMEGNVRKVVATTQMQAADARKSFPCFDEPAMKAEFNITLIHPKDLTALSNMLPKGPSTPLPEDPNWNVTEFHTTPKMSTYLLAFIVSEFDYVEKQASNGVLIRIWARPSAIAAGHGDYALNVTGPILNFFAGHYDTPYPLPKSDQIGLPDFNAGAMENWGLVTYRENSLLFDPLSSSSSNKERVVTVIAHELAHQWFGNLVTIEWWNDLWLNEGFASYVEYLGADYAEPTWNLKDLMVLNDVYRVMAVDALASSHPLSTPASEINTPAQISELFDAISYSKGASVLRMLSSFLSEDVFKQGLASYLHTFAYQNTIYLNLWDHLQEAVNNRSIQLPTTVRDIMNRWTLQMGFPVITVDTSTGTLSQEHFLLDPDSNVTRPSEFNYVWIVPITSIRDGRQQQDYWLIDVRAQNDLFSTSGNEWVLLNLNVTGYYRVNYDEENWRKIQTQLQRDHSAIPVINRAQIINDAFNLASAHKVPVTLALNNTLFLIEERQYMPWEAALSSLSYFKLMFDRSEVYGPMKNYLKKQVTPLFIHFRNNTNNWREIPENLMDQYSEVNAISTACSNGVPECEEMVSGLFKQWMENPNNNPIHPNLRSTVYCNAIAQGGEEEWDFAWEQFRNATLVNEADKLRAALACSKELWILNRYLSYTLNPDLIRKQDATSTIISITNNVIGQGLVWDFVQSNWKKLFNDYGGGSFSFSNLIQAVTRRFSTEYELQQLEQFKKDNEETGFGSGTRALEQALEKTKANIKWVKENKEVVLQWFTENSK

As to `O=C(O)CN(CCN(CC(=O)O)CC(=O)O)CC(=O)O`, the inhibition entry in data set [1] was “Active”.
Turning to `CC(C)(C)CC(=O)NC(C(=O)NO)c1ccc(-c2cc(F)c(F)c(F)c2)cc1` (configuration not stated), the inhibition entry in data set [2] and in data set [15] was “Active” throughout. Moreover, the half-maximal inhibitory concentration (IC50) in data set [3] was 13.8 nM; in [9], greater than 1000 µM; in data set [12] it was 14.6 nM; in [17], 17 µM. This molecule also came in with a CC50 at 72 h in data set [4] of no less than 20 µM. Besides, the inhibition at 72 h, 40 µM in data set [5] stood at 98.4%. Besides, the Ki turned out to be 3.6 nM in data set [6]; 269 nM in data set [10]; 300 nM in [13]; 101 nM in [14]; 6.39 nM in [16]. Also, the Ratio Ki in data set [7] stood at 42.1. Also, the inhibition at 72 h, 10 µM in [8] is 4.8%. For the same molecule, the inhibition entry in [11] is “inactive”. For the same molecule, in [18], the selectivity ratio is no less than 1370.
Regarding `CC(C)C[C@H](NC(=O)[C@@H](O)[C@H](N)Cc1ccccc1)C(=O)O`, the inhibition entry in data set [19] was “Active”.
On to `CNC(=O)[C@@H](NC(=O)[C@H](CC(C)C)[C@H](O)C(=O)NO)C(C)(C)C`, for which the inhibition result in data set [2] and in data set [15] was “Active” each time.
As to `O=C(NO)C(NC(=O)C12CC3CC(CC(C3)C1)C2)c1ccc(-c2cc(F)c(F)c(F)c2)cc1` (configuration not stated), the concentration for half-maximal inhibition (IC50) in [3] is 313 nM; in [12], 357 nM. Moreover, in data set [5], the inhibition at 72 h, 40 µM amounted to 42.9%. Besides, the Ki in [6] worked out at 18.6 nM; in data set [10], 137 nM; in [14], 28.9 nM; in data set [16], 122 nM. In data set [7], the Ratio Ki came out at 1.1. Moreover, the inhibition at 72 h, 10 µM in data set [8] worked out at 2.1%. Moreover, in data set [19], the inhibition entry was “Active”. Also, the Activity in [20] amounted to 20%. Further, the selectivity ratio in data set [18] is no less than 56.
With `CC(C)C[C@@H](C(=O)N[C@H](C(=O)OC1CCCC1)c1ccccc1)C(O)C(=O)NO` (some centres not stated), the inhibition entry in data set [2] and in data set [15] was “Active” in each case. In addition, the IC50 was 1.5 µM in [9] and 0.19 µM in [17].

In general, IC50 refers to the concentration at which inhibition is half-maximal. As usually defined, the CC50 is the concentration that lowers cell viability or growth by half. The term Ki denotes a measure of affinity in units of concentration, obtained from inhibition or displacement.
